This is a sample that favours compounds with a hit; in the whole collection about 12% have one here.
ABCG2 block – blocks JC-1 efflux by human ABCG2 transporter; Q9UNQ0; IgMXP3 cells, flow cytometry; inhibition, % at 6.6 µM; 0.1% of 190,000 active; AID 1325;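 active = inhibition above 80%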
Target sequence (Q9UNQ0 whole entry, looked up): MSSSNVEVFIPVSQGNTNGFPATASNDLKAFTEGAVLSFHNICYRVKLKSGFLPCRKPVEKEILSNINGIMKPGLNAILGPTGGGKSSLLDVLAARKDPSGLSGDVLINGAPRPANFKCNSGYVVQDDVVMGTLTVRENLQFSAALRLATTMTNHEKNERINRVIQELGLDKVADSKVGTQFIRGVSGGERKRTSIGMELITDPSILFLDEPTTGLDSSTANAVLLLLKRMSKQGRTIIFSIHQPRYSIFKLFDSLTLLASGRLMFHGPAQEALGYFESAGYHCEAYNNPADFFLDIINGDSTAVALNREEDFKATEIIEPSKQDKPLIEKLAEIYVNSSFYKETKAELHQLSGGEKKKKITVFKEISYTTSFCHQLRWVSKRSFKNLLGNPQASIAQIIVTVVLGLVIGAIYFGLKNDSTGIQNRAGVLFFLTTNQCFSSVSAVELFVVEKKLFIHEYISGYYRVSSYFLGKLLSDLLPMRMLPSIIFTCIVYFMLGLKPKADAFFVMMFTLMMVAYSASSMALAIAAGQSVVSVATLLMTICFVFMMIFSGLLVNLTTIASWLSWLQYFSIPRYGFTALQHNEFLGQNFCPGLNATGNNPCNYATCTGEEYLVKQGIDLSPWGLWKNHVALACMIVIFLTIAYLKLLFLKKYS
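Test system: IgMXP3 cells (ABCG2) mixed with DDAO far-red-labelled CCRF-Adr cells (ABCB1). Reagent: JC-1 transporter substrate. Compound dosing: single test compound dose, 6.6 µM final. Times: 10 min compound exposure, 25 °C. Detection: flow cytometry of retained JC-1 fluorescence. Read-out basis: efflux inhibition in percent versus controls. Controls: nicardipine and DMSO wells.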
RAM inhibit – inhibitors of the yeast RAM network | S. cerevisiae dse1pr::URA3 reporter, 5-FOA growth OD615, 2 d; analog-sensitive cbk1-as2 kinase mutant strain | inhibition, % at 50 µM | 1.8% of 190,000 active;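 active = inhibition above a set limit, 3 SD over mean compound inhibition, cut at about 8.4% in these data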;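 note: inhibition rescues growth on 5-FOA so higher OD means more RAM inhibition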
ABCB1 block – human ABCB1 inhibition, ABCG2 as counter-screen. CCRF-Adr cells, JC-1 efflux, flow cytometry. inhibition, % at 6.6 µM. 0.067% of 190,000 active. AID 1326; in the data active = inhibition above about 40%;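 note: higher value means more JC-1 retained so stronger ABCB1 efflux block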
WT yeast gro inh – growth inhibition of WT yeast, mitochondrial fusion screen. AID 1362. mitochondrial fusion phenotypic screen, WT strain. 2.1% of 190,000 active. inhibition, % at 10 µM; in the data active = inhibition above about 58%; tested in S. cerevisiae
L major viab – Leishmania major promastigote growth inhibition | Leishmania major promastigotes, resazurin fluorescence viability | inhibition, % at 10 µM | 9% of 200,000 active | AID 1063; in the data active = inhibition above about 50%;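 note: promastigotes grown with compound for 44 hours at 28 °C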
Numbers stand for hits; . = inactive; / = no result shown.

SMILES	ABCG2 block	RAM inhibit	ABCB1 block	WT yeast gro inh	L major viab
S=C(Nc1ccccc1Cl)NC1CCC(NC(=S)Nc2ccccc2Cl)CC1 (stereo not given)	.	.	.	.	.
CCOC(=O)C1CCCN(C(=O)c2ccccc2[N+](=O)[O-])C1 (stereo not given)	.	.	.	.	.
Cc1cccc(/C=C2\CCC(=C3SCCCS3)C2=O)c1	.	9.4	.	.	.
Fc1ccc(C(c2nnnn2CCc2ccccc2)N2CCCc3ccccc32)cc1 (stereo not given)	.	.	.	.	76.4
OC(CON=C1c2ccccc2-c2ccccc21)CN1CCNCC1 (stereo not given)	.	.	.	.	91.6
COc1ccc(C(=O)NC(=S)NCc2cccnc2)cc1OC	.	.	.	.	.
O=C1NC(c2ccc3c(c2)OCO3)Nc2ccccc21 (stereo not given)	.	.	.	.	.
Cn1c(-c2ccc(F)cc2)cnc1NCc1cccc(F)c1	.	.	.	.	78
O=C(O)Cc1ccc(OCc2ccc(Cl)nc2)cc1	.	.	.	.	.
O=C(c1cc2c(s1)CCCC2)N1CCN(c2ccccc2)CC1	.	.	.	.	.
Cc1[nH]n(C(N)=S)c(=O)c1N=Nc1cc(-c2ccc(Br)cc2)[nH]n1	.	.	.	.	57
CC(C)c1ccc(NC(=S)N2CCN(Cc3ccccc3)CC2)cc1	.	.	.	.	86
CCOC(=O)CNC(=S)N(CCCN1CCCCCC1)Cc1cccs1	.	.	.	.	73
CCN(CC)c1ccc(/C=C2\C(=O)N(c3ccc([N+](=O)[O-])cc3)N=C2N2CCOCC2)cc1	/	/	/	/	.
O=C(c1ccccc1[N+](=O)[O-])N1CCC(Cc2ccccc2)CC1	.	.	.	.	.
CCCOc1ccccc1N/C(=N/c1nc(C)cc(C)n1)NC(=O)Nc1ccc(Cl)cc1	.	.	.	.	.
COc1ccc(CCNC(=S)NC2CCN(Cc3ccccc3)CC2)cc1OC	.	.	.	.	.
CCCOc1ccc(C(C)=O)cc1CSc1nc(O)cc(=O)[nH]1	.	.	.	.	.
CN(C)NC(=O)C12CCC(C)(C(=O)O1)C2(C)C (stereo not given)	.	.	.	.	.
c1ccc(C2=NNC(=NCc3ccc4c(c3)OCO4)SC2)cc1	.	9.0	.	.	.
CCOc1ccc(C(=O)Nc2cccc(-c3nc4ccccc4[nH]3)c2C)cc1[N+](=O)[O-]	.	.	.	.	50.9
COc1nc(N2CCOCC2)nc(C)c1[N+](=O)[O-]	.	.	.	.	61.8
O=C(c1ccccc1)N1CC(COc2ccccc2)OC(c2cccnc2)O1 (stereo not given)	.	.	.	.	54.0
CCCCn1c(SCC(=O)NC2CCS(=O)(=O)C2)nc2cc(S(N)(=O)=O)ccc21 (stereo not given)	.	.	.	.	.
COc1ccc(-c2nc(-n3c(C)c(C(C)=O)c(C(C)=O)c3C)sc2C)cc1OC	.	.	.	.	66
SMILES	ABCG2 block	RAM inhibit	ABCB1 block	WT yeast gro inh	L major viab
CC(C)c1cc(C(=O)NNC(=S)NCc2ccco2)c(O)c(C(C)C)c1	.	.	.	.	.
COc1ccccc1NC(=S)NC(=O)c1c(-c2ccccc2Cl)noc1C	.	.	.	70	.
O=C(CNS(=O)(=O)c1ccc(Br)s1)NCC1COc2ccccc2O1 (stereo not given)	.	.	.	.	59.4
Cc1[nH]n(C(N)=S)c(=O)c1N=Nc1ccc(S(=O)(=O)N2CCCCCC2)cc1	.	.	.	68	.
C/C(=N\N=C(N)N)c1cccc([N+](=O)[O-])c1	.	.	.	.	64
O=C(Cc1c(O)c2ccccc2[nH]c1=O)NCc1ccccc1F	.	.	.	60	.
CCN(C(=O)CSc1nnc(-c2ccc(Cl)cc2)n1C)C1CCS(=O)(=O)C1 (stereo not given)	.	.	.	.	.
O=C(Cc1ccccc1)NCC(=O)OCc1ccc([N+](=O)[O-])cc1	.	.	.	.	.
Cc1cc(N=NC(=O)c2ccccc2)ccc1O	.	.	.	.	85.6
O=C1c2ccccc2C(=O)N1CCCCN1CCN(CCCCN2C(=O)c3ccccc3C2=O)CC1	/	/	/	/	.
Cc1ccc(-n2c(C)cc(C(=O)COC(=O)C3=NNC(=O)CC3)c2C)cc1	.	.	.	.	95
COC(=O)C(C)N(C(=O)c1ccc(Cl)cc1)c1c(C)cccc1C (stereo not given)	.	.	.	.	87
O=C(Nc1ccccc1)N1CCCN(Cc2ccccc2F)C1	.	.	.	.	.
Cc1ccccc1OCCC(=O)Nc1ccc(Cl)cc1F	.	.	/	.	.
CCN(c1ccccc1)S(=O)(=O)c1ccc(C(=O)Nc2nnc(COC)o2)cc1	.	.	.	.	.
CCCn1c(=N)c(C(=O)NCc2ccc3c(c2)OCO3)cc2c(=O)n3cccc(C)c3nc21	.	.	.	.	96
Cc1nc(SCC(=O)c2cccc([N+](=O)[O-])c2)n[nH]1	.	.	.	.	.
Cc1ccc(CN(Cc2cccnc2)C(=O)CN2C(=O)COc3ccccc32)o1	.	.	.	.	73
COc1ccnc(-n2cccc2C#N)c1C#N	.	.	.	.	.
CCOc1ccc(CO/N=C/c2c(C)[nH]c(=O)[nH]c2=O)cc1	.	.	.	.	.
COc1cc(C)ccc1OCCOCCOc1c(C)cc(C)cc1Br	.	.	.	.	.
CC(NC(=O)C1c2ccccc2Oc2ccccc21)C1CCCO1 (stereo not given)	.	.	.	.	.
O=C(CN1CC(c2ccccc2)CC1=O)N/N=C/c1cc(Br)ccc1O (stereo not given)	.	.	.	.	98
CCOCC(=O)N1CCN(c2ccccc2OC)CC1	.	.	.	.	.
Cc1c(Nc2ccc(C=O)cc2)c(=O)n(-c2ccccc2)n1C	.	.	.	.	.
SMILES	ABCG2 block	RAM inhibit	ABCB1 block	WT yeast gro inh	L major viab
CN1C(=O)C2C(c3ccc(N(C)C)cc3)NN(Cc3ccccc3)C2C1=O (stereo not given)	.	.	.	.	.
COc1ccc(-c2cc(-c3cccs3)c(C#N)c(SCC(=O)NCc3ccccc3)n2)cc1	.	.	.	.	.
CCCC[n+]1c(-c2ccc(Cl)cc2Cl)csc1Nc1ccccc1	.	.	.	67.5	.
CC(C)n1c(/C=C/c2ccccc2)nc2ccccc21	.	.	.	.	50.4
O=C(NCC1CCCO1)C(c1cccs1)N(Cc1cccs1)C(=O)c1ccc(-c2ccccc2)[nH]1 (stereo not given)	.	8.4	.	.	99.3
C/C(=N\N1CCN(C)CC1)c1ccc(Cl)c(Cl)c1	.	.	.	.	81
CN(C)C(C)(C)C#CCCCCC#CC(C)(C)N(C)C	.	.	.	.	.
Cc1ccc(C)c(N2CCN(C(=O)c3ccc(Cn4c(=O)[nH]c5ccccc5c4=O)cc3)CC2)c1	.	.	.	.	98
CCN(CC)CCNC(=O)COc1ccc(Cl)cc1Cl	.	.	.	.	75
COc1ccc(NC(=O)N2CCCC(c3nc(-c4ccc(OC)cc4)no3)C2)cc1 (stereo not given)	.	.	.	.	.
